Values after ≈ are worked out from the molar mass of the structure shown.
Columns and labels:
[1] = tested on: Human immunodeficiency virus 1; experiment: Antiviral activity against HIV-1 NL4-3 infected in human TZM-bl cells assessed as inhibition of viral replication after 2 days by luciferase reporter gene based luminescence assay; type: functional, organism-based; settings: Human immunodeficiency virus 1, NL4-3, TZM-bl, 48 h
How it was run: (§1)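 Single-round infection of TZM-bl cells with 200 TCID50 virus (NL4-3 for wild type) in the presence of graded compound concentrations. Luciferase luminescence was read two days after infection. Run at least in triplicate; mean ± SD reported.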

Liver microsomes [2] = experiment: Half life in human liver microsomes at 1 uM; type: ADME, Microsome
How it was run: (§2)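 Compound at 1 μM final in 0.1 M potassium phosphate pH 7.4 with 0.1 mg/mL human liver microsomes and 5 mM MgCl2, 37 °C. Started with NADPH (1.0 mM final) and quenched with ice-cold ACN at 0, 5, 15, 30, 60 min; duplicate.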

[3] = Cytotoxicity against human TZM-bl cells after 4 days by XTT assay; type: cell-based; settings: 96 h
How it was run: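 TZM-bl cells (5 × 10^5/mL) exposed to graded compound concentrations at 37 °C for 4 days. XTT (1 mg/mL) with 0.02 μM PMS added, and absorbance at 450 nm read after 4 h.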

[4] = Aqueous solubility of the compound at pH 2.0 after 4 hrs; type: physicochemical; settings: for solubility: buffer, pH 2, 4 h; for solubility at 4 h: aqueous, pH 2
[5] = Aqueous solubility of the compound at pH 7.4 after 4 hrs; type: physicochemical; settings: buffer, pH 7.4, 4 h
Caco-2 = experiment: Apparent permeability of the compound in human Caco2 cells; type: ADME, cell-based
[6] = Selectivity index, ratio of CC50 for human TZM-bl cells to EC50 for HIV-1NL4-3; type: toxicity, cell-based; settings: read-out: Ratio CC50/EC50
Liver microsomes [7] = experiment: Intrinsic clearance in human liver microsomes at 1 uM; type: ADME, Microsome; how it was run: as §2
[8] = tested on: Human immunodeficiency virus 1; experiment: Ratio of EC50 for multidrug-resistant HIV-1 RTMDR to EC50 for wild type HIV-1 NL4-3; type: functional
[9] = tested on: Human immunodeficiency virus 1; experiment: Antiviral activity against multidrug-resistant HIV-1 RTMDR infected in human TZM-bl cells assessed as inhibition of viral replication after 2 days by luciferase reporter gene based luminescence assay; type: functional, organism-based; settings: Human immunodeficiency virus 1, RTMDR, 48 h; how it was run: as §1
[10] = tested on: Human immunodeficiency virus 1; experiment: Ratio of EC50 for HIV-1 harboring reverse transcriptase E138K mutant to EC50 for wild type HIV-1 NL4-3; type: functional
[11] = tested on: Human immunodeficiency virus 1; experiment: Antiviral activity against HIV-1 harboring reverse transcriptase E138K mutant infected in human TZM-bl cells assessed as inhibition of viral replication after 2 days by luciferase reporter gene based luminescence assay; type: functional, organism-based; settings: Human immunodeficiency virus 1, TZM-bl, 48 h; how it was run: as §1
[12] = tested on: Human immunodeficiency virus 1; experiment: Ratio of EC50 for HIV-1 harboring reverse transcriptase K101E mutant to EC50 for wild type HIV-1 NL4-3; type: functional
[13] = tested on: Human immunodeficiency virus 1; experiment: Antiviral activity against HIV-1 harboring reverse transcriptase K101E mutant infected in human TZM-bl cells assessed as inhibition of viral replication after 2 days by luciferase reporter gene based luminescence assay; type: functional, organism-based; settings: Human immunodeficiency virus 1, TZM-bl, 48 h
How it was run: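 Single-round infection of TZM-bl cells with 200 TCID50 virus (NL4-3 for wild type) in the presence of graded compound concentrations. Luciferase luminescence was read two days after infection. […] Run at least in triplicate; mean ± SD reported.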

Structure (SMILES) | EC50 [1] | t1/2 (Liver microsomes [2]) | CC50 [3] | solubility [4] | solubility [5] | selectivity ratio [6] | intrinsic clearance (CLint) (Liver microsomes [7]) | other results
Cc1cc(/C=C/C#N)cc(C)c1Oc1cc(Nc2ccc(C#N)cc2)c(N)cc1[N+](=O)[O-] | 0.63 nM | 47.8 min | > 24400 nM | 0.29 µg/mL (≈ 0.682 µM) | 0.29 µg/mL (≈ 0.682 µM) | – | – | Papp (Caco-2): < 2 ×10⁻⁶ cm/s
CNC(=O)c1cc(N)c(Nc2ccc(C#N)cc2)cc1Oc1c(C)cc(/C=C/C#N)cc1C | – | 44.8 min | > 9200 nM | – | – | > 1610 | 150 µL/min/mg | –
Cc1cc(CCC#N)cc(C)c1Oc1cc(Nc2ccc(C#N)cc2)c(N)cc1C(=O)NN | 19.1 nM | – | > 22700 nM | – | – | > 1190 | – | –
Cc1cc(CCC#N)cc(C)c1Oc1cc(Nc2ccc(C#N)cc2)c(N)cc1N | 7.3 nM | – | > 25000 nM | – | – | > 3420 | – | –
CNC(=O)c1cc(N)c(Nc2ccc(C#N)cc2)cc1Oc1c(C)cc(CCC#N)cc1C | 2.73 nM | 55.7 min | > 9100 nM | 44.7 µg/mL (≈ 102 µM) | 8.28 µg/mL (≈ 18.8 µM) | > 3330 | 120 µL/min/mg | Ratio EC50 [8]: 2.9; EC50 [9]: 8 nM; Ratio EC50 [10]: 3.7; EC50 [11]: 10 nM; Ratio EC50 [12]: 5.1; EC50 [13]: 14 nM
Cc1cc(/C=C/C#N)cc(C)c1Oc1cc(Nc2ccc(C#N)cc2)c(N)cc1S(N)(=O)=O | 93.7 nM | – | > 21800 nM | – | – | > 233 | – | –
Cc1cc(CCC#N)cc(C)c1Oc1cc(Nc2ccc(C#N)cc2)c(N)cc1C(N)=O | 1.39 nM | 42 min | > 9400 nM | 9.11 µg/mL (≈ 21.4 µM) | 0.06 µg/mL (≈ 0.141 µM) | > 6760 | 160 µL/min/mg | –
Cc1cc(CCC#N)cc(C)c1Oc1cc(Nc2ccc(C#N)cc2)c(N)cc1S(N)(=O)=O | 380 nM | – | 11100 nM | – | – | 29.2 | – | –
Cc1cc(N)cc(C)c1Oc1cc(Nc2ccc(C#N)cc2)c(N)cc1C(F)(F)F | 13.8 nM | – | 15800 nM | – | – | 1140 | – | –
Cc1cc(/C=C/C#N)cc(C)c1Oc1cc(Nc2ccc(C#N)cc2)c(N)cc1C(N)=O | – | – | > 23600 nM | – | – | > 27100 | – | Ratio EC50 [8]: 2.1; EC50 [9]: 1.8 nM; solubility at 4 h [4]: 2.09 µg/mL (≈ 4.94 µM); Ratio EC50 [10]: 10.3; EC50 [11]: 9 nM; Ratio EC50 [12]: 9.5; EC50 [13]: 8.3 nM
Cc1cc(/C=C/C#N)cc(C)c1Oc1cc(Nc2ccc(C#N)cc2)c(N)cc1C(=O)O | – | – | – | – | – | 65 | – | –
CNC(=O)c1cc2ncn(-c3ccc(C#N)cc3)c2cc1Oc1c(C)cc(CCC#N)cc1C | > 220 nM | – | > 890000 nM | – | – | – | – | –
CC(=O)/C=C/c1cc(C)c(Oc2cc(Nc3ccc(C#N)cc3)c(N)cc2C(F)(F)F)c(C)c1 | 10.9 nM | – | > 8600 nM | – | – | > 789 | – | –
Cc1cc(C#N)cc(C)c1Oc1nc(Nc2ccc(C#N)cc2)nc(N)c1Br [ETRAVIRINE] | 1.51 nM | – | – | – | – | – | – | –
Cc1cc(CCC#N)cc(C)c1Oc1cc(Nc2ccc(C#N)cc2)c(N)cc1C(F)(F)F | 1.13 nM | 55.7 min | > 7100 nM | – | 0.24 µg/mL (≈ 0.533 µM) | – | 120 µL/min/mg | –
Cc1cc(CCC#N)cc(C)c1Oc1cc(Nc2ccc(C#N)cc2)c(N)cc1C(=O)O | 96 nM | – | 14300 nM | – | – | 149 | – | –
Cc1cc(C#N)cc(C)c1Oc1cc(Nc2ccc(C#N)cc2)c(N)cc1C(F)(F)F | 3.79 nM | – | 13300 nM | 0.96 µg/mL (≈ 2.27 µM) | 0.26 µg/mL (≈ 0.616 µM) | 3510 | – | –
Cc1cc(/C=C/C#N)cc(C)c1Oc1cc(Nc2ccc(C#N)cc2)c(N)cc1CO | – | – | – | – | – | 30800 | – | Ratio EC50 [8]: 0.7; EC50 [9]: 0.4 nM; solubility at 4 h [4]: 20.9 µg/mL (≈ 50.9 µM); Ratio EC50 [10]: 7.4; EC50 [11]: 3.9 nM; Ratio EC50 [12]: 6.4; EC50 [13]: 3.4 nM
Cc1cc(CO)cc(C)c1Oc1cc(Nc2ccc(C#N)cc2)c(N)cc1CO | 10 nM | – | 15900 nM | – | – | 1590 | – | –
Cc1cc(CCC#N)cc(C)c1Oc1cc(Nc2ccc(C#N)cc2)c(N)cc1CO | 0.39 nM | 20.9 min | > 23800 nM | 89.8 µg/mL (≈ 218 µM) | 18.8 µg/mL (≈ 45.6 µM) | > 61000 | 330 µL/min/mg | Ratio EC50 [8]: 4.6; EC50 [9]: 1.8 nM; Ratio EC50 [10]: 7.4; EC50 [11]: 2.9 nM; Ratio EC50 [12]: 8.7; EC50 [13]: 3.4 nM
COC(=O)c1cc(N)c(Nc2ccc(C#N)cc2)cc1Oc1c(C)cc(CCC#N)cc1C | 4.32 nM | 186 min | > 22700 nM | 21.8 µg/mL (≈ 49.5 µM) | 1.21 µg/mL (≈ 2.75 µM) | > 5260 | 40 µL/min/mg | Ratio EC50 [8]: 0.9; EC50 [9]: 4.1 nM; Ratio EC50 [10]: 1.7; EC50 [11]: 7.5 nM; Ratio EC50 [12]: 3.2; EC50 [13]: 14 nM
Cc1cc(/C=C/C#N)cc(C)c1Oc1cc(Nc2ccc(C#N)cc2)c(N)cc1C(F)(F)F | 9.38 nM | 45 min | 15000 nM | 0.42 µg/mL (≈ 0.937 µM) | 0.24 µg/mL (≈ 0.535 µM) | 1600 | 150 µL/min/mg | –
CC(=O)CCc1cc(C)c(Oc2cc(Nc3ccc(C#N)cc3)c(N)cc2C(F)(F)F)c(C)c1 | 6.85 nM | – | 11100 nM | 0.28 µg/mL (≈ 0.599 µM) | 0.16 µg/mL (≈ 0.342 µM) | 1620 | – | –
COC(=O)c1cc(N)c(Nc2ccc(C#N)cc2)cc1Oc1c(C)cc(/C=C/C#N)cc1C | – | 283 min | > 22800 nM | – | – | > 8320 | 20 µL/min/mg | –
CNC(=O)c1cc2ncn(-c3ccc(C#N)cc3)c2cc1Oc1c(C)cc(/C=C/C#N)cc1C | > 220 nM | – | > 890000 nM | – | – | – | – | –
